Reference: ChEMBL document CHEMBL1255546, “Discovery of potent and selective histamine H3 receptor inverse agonists based on the 3,4-dihydro-2H-pyrazino[1,2-a]indol-1-one scaffold” (Bioorg Med Chem Lett, 2010)
≈ marks a conversion by molar mass, not a printed value.

Experiments:
[1] = molecular target: T1, Histamine H3 receptor (Homo sapiens, UniProt Q9Y5N1); test: Inverse agonist activity at human recombinant histamine H3 receptor assessed as effect on [35S]GTPgammaS binding; assay type: functional
[2] = molecular target: Histamine H4 receptor (Homo sapiens) (UniProt Q9H3N8); test: Displacement of [3H]-histamine from human histamine H4 receptor; design: concentration or dose not given beside the values; conditions: concentration not given here
Summary of the method: (§1)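 Radioligand displacement assays, single determination (n = 1) each: [3H]-mepyramine at H1, [3H]-tiotidine at H2, [3H]-histamine at H4.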

[3] = molecular target: Cytochrome P450 2D6 (Homo sapiens, UniProt P10635); test: Inhibition of CYP2D6; assay type: ADME
[4] = molecular target: Cytochrome P450 2C9 (Homo sapiens, UniProt P11712); test: Inhibition of CYP2C9; assay type: ADME
[5] = Aqueous solubility of the compound in 0.05 M phosphate buffer at pH 6.5; assay type: physicochemical
[6] = Intrinsic clearance in rat liver microsomes; assay type: ADME, Microsome
[7] = Intrinsic clearance in human liver microsomes; assay type: ADME, Microsome
[8] = molecular target: Cytochrome P450 3A4 (Homo sapiens, UniProt P08684); test: Inhibition of CYP3A4; assay type: ADME
[9] = Lipophilicity, log D of the compound at pH 7.4; assay type: physicochemical; conditions: buffer
[10] = molecular target: T1, Histamine H3 receptor; test: Displacement of [3H]-RAMH from human histamine H3 receptor
[11] = molecular target: Histamine H1 receptor (Homo sapiens) (UniProt P35367); test: Displacement of [3H]-mepyramine from human histamine H1 receptor; design: concentration or dose not given beside the values; conditions: concentration not given here; summary of the method: as §1
[12] = molecular target: Histamine H2 receptor (Homo sapiens) (UniProt P25021); test: Displacement of [3H]-tiotidine from human histamine H2 receptor; design: concentration or dose not given beside the values; conditions: concentration not given here; summary of the method: as §1
Chain of Histamine H2 receptor (Homo sapiens) (P25021 whole entry): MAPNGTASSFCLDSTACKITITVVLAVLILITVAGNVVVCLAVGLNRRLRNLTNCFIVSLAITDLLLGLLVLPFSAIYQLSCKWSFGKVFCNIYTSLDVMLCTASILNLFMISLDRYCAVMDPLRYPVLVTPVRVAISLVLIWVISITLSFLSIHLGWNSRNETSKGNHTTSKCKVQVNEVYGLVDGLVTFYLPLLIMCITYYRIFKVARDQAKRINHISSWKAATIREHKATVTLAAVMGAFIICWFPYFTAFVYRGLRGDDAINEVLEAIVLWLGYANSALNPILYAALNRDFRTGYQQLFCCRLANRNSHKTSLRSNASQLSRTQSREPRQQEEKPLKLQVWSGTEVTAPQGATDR

Chain of Cytochrome P450 2D6 (P10635 whole entry): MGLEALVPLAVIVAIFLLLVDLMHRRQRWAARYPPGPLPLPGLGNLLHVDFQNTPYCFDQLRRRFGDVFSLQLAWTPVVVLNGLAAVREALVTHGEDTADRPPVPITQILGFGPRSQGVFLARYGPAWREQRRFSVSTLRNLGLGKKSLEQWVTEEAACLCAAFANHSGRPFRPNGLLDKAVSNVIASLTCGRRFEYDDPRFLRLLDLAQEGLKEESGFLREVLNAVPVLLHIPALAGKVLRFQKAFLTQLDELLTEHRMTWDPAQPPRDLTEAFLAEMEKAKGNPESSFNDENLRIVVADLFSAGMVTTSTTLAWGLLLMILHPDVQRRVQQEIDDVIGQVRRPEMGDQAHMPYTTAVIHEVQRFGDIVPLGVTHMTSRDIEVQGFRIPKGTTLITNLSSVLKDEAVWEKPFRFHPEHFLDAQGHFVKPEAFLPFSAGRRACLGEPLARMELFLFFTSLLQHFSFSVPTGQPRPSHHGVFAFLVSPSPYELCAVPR
Chain of Histamine H1 receptor (Homo sapiens) (P35367 whole entry): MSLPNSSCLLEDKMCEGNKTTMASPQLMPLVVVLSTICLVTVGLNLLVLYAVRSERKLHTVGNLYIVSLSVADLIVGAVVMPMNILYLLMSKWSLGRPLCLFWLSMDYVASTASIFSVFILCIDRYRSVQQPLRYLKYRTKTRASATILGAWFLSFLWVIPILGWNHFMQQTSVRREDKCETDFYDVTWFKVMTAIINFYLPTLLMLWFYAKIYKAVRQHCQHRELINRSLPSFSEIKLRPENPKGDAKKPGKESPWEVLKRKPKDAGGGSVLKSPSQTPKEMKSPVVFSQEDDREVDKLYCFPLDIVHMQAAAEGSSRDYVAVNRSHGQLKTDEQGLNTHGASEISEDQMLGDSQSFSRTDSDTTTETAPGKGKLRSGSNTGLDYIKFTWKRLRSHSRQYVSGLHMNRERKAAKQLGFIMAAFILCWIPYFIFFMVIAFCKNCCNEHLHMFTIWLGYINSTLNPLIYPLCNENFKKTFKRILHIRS
Chain of Cytochrome P450 3A4 (P08684 whole entry): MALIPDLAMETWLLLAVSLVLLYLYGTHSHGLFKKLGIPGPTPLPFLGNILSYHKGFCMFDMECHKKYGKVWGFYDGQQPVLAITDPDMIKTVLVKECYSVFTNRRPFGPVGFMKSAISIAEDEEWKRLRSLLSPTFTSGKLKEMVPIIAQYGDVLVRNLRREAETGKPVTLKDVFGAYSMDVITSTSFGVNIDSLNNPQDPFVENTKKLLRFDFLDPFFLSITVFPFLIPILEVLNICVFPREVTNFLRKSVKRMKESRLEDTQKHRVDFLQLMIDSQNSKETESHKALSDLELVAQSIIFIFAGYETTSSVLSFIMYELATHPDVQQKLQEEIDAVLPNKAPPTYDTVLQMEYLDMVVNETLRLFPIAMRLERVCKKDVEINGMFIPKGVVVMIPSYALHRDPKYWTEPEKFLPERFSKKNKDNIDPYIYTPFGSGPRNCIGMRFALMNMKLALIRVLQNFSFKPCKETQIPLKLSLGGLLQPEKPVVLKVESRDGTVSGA
T1 sequence (Q9Y5N1 whole entry): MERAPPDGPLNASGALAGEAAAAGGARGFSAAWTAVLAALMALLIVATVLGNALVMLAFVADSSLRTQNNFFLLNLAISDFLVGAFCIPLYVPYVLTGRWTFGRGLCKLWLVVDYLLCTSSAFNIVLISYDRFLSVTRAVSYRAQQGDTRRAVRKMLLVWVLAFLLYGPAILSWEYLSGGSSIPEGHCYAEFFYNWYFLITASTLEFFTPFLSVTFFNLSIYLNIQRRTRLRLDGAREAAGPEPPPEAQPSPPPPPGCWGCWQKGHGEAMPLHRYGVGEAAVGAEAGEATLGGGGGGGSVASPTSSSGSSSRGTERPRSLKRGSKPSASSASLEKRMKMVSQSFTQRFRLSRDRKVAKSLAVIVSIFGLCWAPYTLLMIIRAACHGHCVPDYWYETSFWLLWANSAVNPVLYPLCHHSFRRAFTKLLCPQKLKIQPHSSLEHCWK
Chain of Cytochrome P450 2C9 (P11712 whole entry): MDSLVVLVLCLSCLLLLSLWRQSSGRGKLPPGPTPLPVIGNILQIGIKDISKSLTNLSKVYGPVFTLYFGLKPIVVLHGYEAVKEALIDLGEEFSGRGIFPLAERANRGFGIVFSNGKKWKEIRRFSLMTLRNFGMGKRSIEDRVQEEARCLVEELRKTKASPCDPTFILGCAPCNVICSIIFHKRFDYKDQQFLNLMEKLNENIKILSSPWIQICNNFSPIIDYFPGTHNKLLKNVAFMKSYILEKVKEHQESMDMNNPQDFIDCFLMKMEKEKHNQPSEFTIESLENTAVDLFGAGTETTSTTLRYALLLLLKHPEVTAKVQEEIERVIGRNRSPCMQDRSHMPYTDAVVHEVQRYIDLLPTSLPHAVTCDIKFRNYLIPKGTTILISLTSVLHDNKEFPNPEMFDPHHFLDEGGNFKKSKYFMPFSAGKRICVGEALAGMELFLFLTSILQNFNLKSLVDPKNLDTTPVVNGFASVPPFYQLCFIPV

SMILES	EC50 [1] [nM]	inhibition [2] [%]	IC50 [3] [nM]	IC50 [4] [nM]	solubility [5] [µg/mL]	microsomal CLint [6] [µL/min/mg]	microsomal CLint [7] [µL/min/mg]	IC50 [8] [nM]	logD [9]	Ki [10] [nM]	inhibition [11] [%]	inhibition [12] [%]
CC(C)N1CCC(Oc2ccc3c(c2)cc2n3CCCN(CC3CC3)C2=O)CC1	36	-7									5	15
COCCN1CCn2c(cc3cc(OC4CCN(C(C)C)CC4)ccc32)C1=O	51	0								19		6
CC(C)N1CCC(Oc2ccc3c(c2)cc2n3CCNC2=O)CC1	38	6	4000	> 50000	> 436	70	1	> 50000	-0.05	25	1	
CC(C)N1CCC(Oc2ccc3c(c2)cc2n3CCN(CC3CC3)C2=O)CC1	28	7	> 50000	> 50000	> 508	9	14	> 50000	1.09	9		6
O=C1NCCn2c1cc1cc(OCCCN3CCCCC3)ccc12	74	8								18	33	45
O=C1NCCn2c1cc1cc(OC3CCN(CC4CC4)CC3)ccc12		3								129	-4	9
C[C@H]1CC[C@H](C)N1CCCOc1ccc2c(c1)cc1n2CCNC1=O	24	6								11	16	17
CC(C)N1CCC(Oc2ccc3c(c2)cc2n3C[C@@H](C)NC2=O)CC1	46	7	> 50000	> 50000	284 (≈ 832 µM)	10	7	> 50000	0.28	9	2	13
CC(C)N1CCC(Oc2ccc3c(c2)cc2n3CCN(Cc3ccccc3F)C2=O)CC1	28	1								6	16	6
CC(C)N1CCC(Oc2ccc3c(c2)cc2n3CCN(C(C)C)C2=O)CC1	25	-6								27	-6	-2
CC(C)N1CCC(Oc2ccc3c(c2)cc2n3[C@@H](C)CNC2=O)CC1	94	10	> 50000	> 50000	345 (≈ 1010 µM)		4	26000	0.28	42	11	9
C[C@H]1CCCN1CCCOc1ccc2c(c1)cc1n2CCNC1=O	140	4								21	11	10
CC(C)N1CCC(Oc2ccc3c(c2)cc2n3CCCNC2=O)CC1	26	-3	> 50000	> 50000	> 455	28		> 50000	0.07	17	3	9
CC(C)N1CCC(Oc2ccc3c(c2)cc2n3CCN(CC(F)(F)F)C2=O)CC1	40	-4								34	-1	-6
CC(C)N1CCC(Oc2ccc3c(c2)cc2n3[C@H](C)CNC2=O)CC1	29	9	22000	> 50000	> 455	29		> 50000	0.23	26	-4	10

Next, values leading:

EC50 [1] [nM]	inhibition [2] [%]	IC50 [3] [nM]	IC50 [4] [nM]	solubility [5] [µg/mL]	microsomal CLint [6] [µL/min/mg]	microsomal CLint [7] [µL/min/mg]	IC50 [8] [nM]	logD [9]	Ki [10] [nM]	inhibition [11] [%]	inhibition [12] [%]	SMILES
2	7	5000	> 50000	> 589	12	4	> 50000	1.67	2	9	-6	CC(C)N1CCC(Oc2ccc3c(c2)cc(C(=O)N2CCC(F)(F)CC2)n3C(C)C)CC1
4	-4	> 50000	> 50000	> 436	37		> 50000	0.13	7	13	4	C[C@@H]1CCCN1CCCOc1ccc2c(c1)cc1n2CCNC1=O
14	15	> 50000	> 50000	> 455		3	> 50000	0.23	6	-2	26	CC(C)N1CCC(Oc2ccc3c(c2)cc2n3C[C@H](C)NC2=O)CC1
14	-3								6	6	4	CC(C)N1CCC(Oc2ccc3c(c2)cc2n3CCN(Cc3ccccn3)C2=O)CC1
23	4								14	24	21	CC(C)N1CCC(Oc2ccc3c(c2)cc2n3CCN(Cc3cccc(F)c3)C2=O)CC1
2	1	> 50000	> 50000	506 (≈ 1070 µM)	20	7	> 50000	2.32	2	10	-3	CC(C)N1CCC(Oc2cc3cc4n(c3cc2Br)[C@@H](C)CN(CC2CC2)C4=O)CC1
13	3								5	3	3	CC(C)N1CCC(Oc2ccc3c(c2)cc2n3CCN(Cc3cccnc3)C2=O)CC1
12	3	> 50000	> 50000	> 456	27	8	6000	0.64	5	4		CC(C)N1CCC(Oc2ccc3c(c2)cc2n3CCN(Cc3ccncc3)C2=O)CC1
4	-10	> 50000	> 50000	> 526	12	1	> 50000	1.13	4		18	CC(C)N1CCC(Oc2cc3cc4n(c3cc2Br)[C@@H](C)CNC4=O)CC1
